System: HEK-293T
Assay: Multiplex assay against HEK293T;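 for Population Tubulin-Different-Phenotype (%): share of the cells with healthy nuclei that show this phenotype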
Format: toxicity, cell-based
Conditions: human
Outline: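 Per cents of healthy-nucleus cells form the tubulin, mitochondrial-mass and membrane-permeability phenotype values. Live cells were stained at seeding with Hoechst33342, BioTracker Green Microtubule Cytoskeleton Dye, MitoTracker Red and Annexin V Alexa Fluor 680. After compound addition they were imaged on a CQ1 microscope at 37°C and 5% CO2, and CellPathfinder machine-learning gating split them into Hoechst high-intensity objects or normal cells, normal cells into healthy, pyknosed or fragmented nuclei, and pyknosed cells into mitotic or apoptotic.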

[1] = 12 h, 1 µM, compound concentration 1 uM, replicate 1
[2] = 12 h, 1 µM, compound concentration 1 uM, replicate 2
[3] = 12 h, 10 µM, compound concentration 10 uM, replicate 1
[4] = 12 h, 10 µM, compound concentration 10 uM, replicate 2
[5] = 24 h, 1 µM, compound concentration 1 uM, replicate 1
[6] = 24 h, 1 µM, compound concentration 1 uM, replicate 2
[7] = 24 h, 10 µM, compound concentration 10 uM, replicate 1
[8] = 24 h, 10 µM, compound concentration 10 uM, replicate 2
[9] = 48 h, 1 µM, compound concentration 1 uM, replicate 1
[10] = 48 h, 1 µM, compound concentration 1 uM, replicate 2
[11] = 48 h, 10 µM, compound concentration 10 uM, replicate 1
[12] = 48 h, 10 µM, compound concentration 10 uM, replicate 2

In the case of Cc1cccc(CN2CCN(C(c3ccccc3)c3ccc(Cl)cc3)CC2)c1.Cl.Cl (configuration not stated), the “Population Apoptotic (%)” value [1] is reported as 52%, the “Population Fragmented Nuclei (%)” value [1] is reported as 13% and the “Population Healthy Nuclei (%)” value [1] is reported as 25%. For the same compound, the “Population Hoechst High Intensity Objects (%)” value [1] was 19%, the “Population Membrane Permeable-Phenotype (%)” value [1] was 0% and the “Population Mitochondria Different-Phenotype (%)” value [1] was 73%. The “Population Mitotic Cells (%)” value [1] was 47%, the “Population Normal (%)” value [1] was 80% and the “Population Pyknosed Nuclei (%)” value [1] was 60%. The “Population Tubulin-Different-Phenotype (%)” value [1] was 39%, the “Total Cell Count” value [1] was 198 and the “Population Apoptotic (%)” value [2] was 9%. The “Population Fragmented Nuclei (%)” value [2] was 6%, the “Population Healthy Nuclei (%)” value [2] was 48% and the “Population Hoechst High Intensity Objects (%)” value [2] was 3%. For the same compound, the “Population Membrane Permeable-Phenotype (%)” value [2] was 10%, the “Population Mitochondria Different-Phenotype (%)” value [2] was 25% and the “Population Mitotic Cells (%)” value [2] was 90%. The “Population Normal (%)” value [2] was 96%, the “Population Pyknosed Nuclei (%)” value [2] was 44% and the “Population Tubulin-Different-Phenotype (%)” value [2] was 18%. For the same compound, the “Total Cell Count” value [2] was 170, the “Population Apoptotic (%)” value [3] was 69% and the “Population Fragmented Nuclei (%)” value [3] was 10%. The “Population Healthy Nuclei (%)” value [3] was 40%, the “Population Hoechst High Intensity Objects (%)” value [3] was 16% and the “Population Membrane Permeable-Phenotype (%)” value [3] was 3%. The “Population Mitochondria Different-Phenotype (%)” value [3] was 96%, the “Population Mitotic Cells (%)” value [3] was 30% and the “Population Normal (%)” value [3] was 83%. The “Population Pyknosed Nuclei (%)” value [3] was 49%, the “Population Tubulin-Different-Phenotype (%)” value [3] was 85% and the “Total Cell Count” value [3] was 255. For the same compound, the “Population Apoptotic (%)” value [4] was 42%, the “Population Fragmented Nuclei (%)” value [4] was 8% and the “Population Healthy Nuclei (%)” value [4] was 38%. For the same compound, the “Population Hoechst High Intensity Objects (%)” value [4] was 3%, the “Population Membrane Permeable-Phenotype (%)” value [4] was 6% and the “Population Mitochondria Different-Phenotype (%)” value [4] was 73%. For the same compound, the “Population Mitotic Cells (%)” value [4] was 57%, the “Population Normal (%)” value [4] was 96% and the “Population Pyknosed Nuclei (%)” value [4] was 53%. The “Population Tubulin-Different-Phenotype (%)” value [4] was 69%, the “Total Cell Count” value [4] was 206 and the “Population Apoptotic (%)” value [5] was 51%. The “Population Fragmented Nuclei (%)” value [5] was 11%, the “Population Healthy Nuclei (%)” value [5] was 33% and the “Population Hoechst High Intensity Objects (%)” value [5] was 17%. For the same compound, the “Population Membrane Permeable-Phenotype (%)” value [5] was 1%, the “Population Mitochondria Different-Phenotype (%)” value [5] was 73% and the “Population Mitotic Cells (%)” value [5] was 48%. The “Population Normal (%)” value [5] was 82%, the “Population Pyknosed Nuclei (%)” value [5] was 55% and the “Population Tubulin-Different-Phenotype (%)” value [5] was 43%. For the same compound, the “Total Cell Count” value [5] was 204, the “Population Apoptotic (%)” value [6] was 10% and the “Population Fragmented Nuclei (%)” value [6] was 6%. The “Population Healthy Nuclei (%)” value [6] was 66%, the “Population Hoechst High Intensity Objects (%)” value [6] was 4% and the “Population Membrane Permeable-Phenotype (%)” value [6] was 7%. For the same compound, the “Population Mitochondria Different-Phenotype (%)” value [6] was 26%, the “Population Mitotic Cells (%)” value [6] was 89% and the “Population Normal (%)” value [6] was 95%. The “Population Pyknosed Nuclei (%)” value [6] was 26%, the “Population Tubulin-Different-Phenotype (%)” value [6] was 33% and the “Total Cell Count” value [6] was 221. The “Population Apoptotic (%)” value [7] was 75%, the “Population Fragmented Nuclei (%)” value [7] was 11% and the “Population Healthy Nuclei (%)” value [7] was 41%. For the same compound, the “Population Hoechst High Intensity Objects (%)” value [7] was 15%, the “Population Membrane Permeable-Phenotype (%)” value [7] was 0% and the “Population Mitochondria Different-Phenotype (%)” value [7] was 96%. For the same compound, the “Population Mitotic Cells (%)” value [7] was 24%, the “Population Normal (%)” value [7] was 84% and the “Population Pyknosed Nuclei (%)” value [7] was 46%. For the same compound, the “Population Tubulin-Different-Phenotype (%)” value [7] was 87%, the “Total Cell Count” value [7] was 274 and the “Population Apoptotic (%)” value [8] was 59%. For the same compound, the “Population Fragmented Nuclei (%)” value [8] was 6%, the “Population Healthy Nuclei (%)” value [8] was 56% and the “Population Hoechst High Intensity Objects (%)” value [8] was 3%. For the same compound, the “Population Membrane Permeable-Phenotype (%)” value [8] was 6%, the “Population Mitochondria Different-Phenotype (%)” value [8] was 87% and the “Population Mitotic Cells (%)” value [8] was 40%. The “Population Normal (%)” value [8] was 96%, the “Population Pyknosed Nuclei (%)” value [8] was 37% and the “Population Tubulin-Different-Phenotype (%)” value [8] was 81%. For the same compound, the “Total Cell Count” value [8] was 246, the “Population Apoptotic (%)” value [9] was 49% and the “Population Fragmented Nuclei (%)” value [9] was 18%. For the same compound, the “Population Healthy Nuclei (%)” value [9] was 34%, the “Population Hoechst High Intensity Objects (%)” value [9] was 17% and the “Population Membrane Permeable-Phenotype (%)” value [9] was 2%. The “Population Mitochondria Different-Phenotype (%)” value [9] was 47%, the “Population Mitotic Cells (%)” value [9] was 50% and the “Population Normal (%)” value [9] was 82%. For the same compound, the “Population Pyknosed Nuclei (%)” value [9] was 47%, the “Population Tubulin-Different-Phenotype (%)” value [9] was 34% and the “Total Cell Count” value [9] was 244. The “Population Apoptotic (%)” value [10] was 15%, the “Population Fragmented Nuclei (%)” value [10] was 10% and the “Population Healthy Nuclei (%)” value [10] was 75%. For the same compound, the “Population Hoechst High Intensity Objects (%)” value [10] was 4%, the “Population Membrane Permeable-Phenotype (%)” value [10] was 5% and the “Population Mitochondria Different-Phenotype (%)” value [10] was 7%. The “Population Mitotic Cells (%)” value [10] was 84%, the “Population Normal (%)” value [10] was 95% and the “Population Pyknosed Nuclei (%)” value [10] was 13%. The “Population Tubulin-Different-Phenotype (%)” value [10] was 20%, the “Total Cell Count” value [10] was 397 and the “Population Apoptotic (%)” value [11] was 61%. The “Population Fragmented Nuclei (%)” value [11] was 13%, the “Population Healthy Nuclei (%)” value [11] was 55% and the “Population Hoechst High Intensity Objects (%)” value [11] was 12%. For the same compound, the “Population Membrane Permeable-Phenotype (%)” value [11] was 2%, the “Population Mitochondria Different-Phenotype (%)” value [11] was 89% and the “Population Mitotic Cells (%)” value [11] was 38%. For the same compound, the “Population Normal (%)” value [11] was 87%, the “Population Pyknosed Nuclei (%)” value [11] was 31% and the “Population Tubulin-Different-Phenotype (%)” value [11] was 83%. For the same compound, the “Total Cell Count” value [11] was 309, the “Population Apoptotic (%)” value [12] was 44% and the “Population Fragmented Nuclei (%)” value [12] was 7%. The “Population Healthy Nuclei (%)” value [12] was 68%, the “Population Hoechst High Intensity Objects (%)” value [12] was 4% and the “Population Membrane Permeable-Phenotype (%)” value [12] was 4%. For the same compound, the “Population Mitochondria Different-Phenotype (%)” value [12] was 67%, the “Population Mitotic Cells (%)” value [12] was 55% and the “Population Normal (%)” value [12] was 95%. For the same compound, the “Population Pyknosed Nuclei (%)” value [12] was 24%, the “Population Tubulin-Different-Phenotype (%)” value [12] was 71% and the “Total Cell Count” value [12] was 355.
